The results in this text go back to ChEMBL document CHEMBL1125226, “Antineoplastic activity of didemnin congeners: nordidemnin and modified chain analogues” (1991).

Molecules are shown by their SMILES. Converted amounts (≈) assume the structure as drawn.

As usually defined, the T/C is the result in the treated group divided by that in the control group, in per cent.

The subject of experiment [1] is P388. As to the kind of experiment: Antitumor activity against P388 Leukemia from CDF1 female mice evaluated as Median survival time of treated mice at a dose of 0.06 mg/kg/day. In kind it is functional, Mus musculus. A digest of the protocol: (§1)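 CDF1 female mice (BALB/c ♀ × DBA/2 ♂) given 10⁶ P388 cells ip on day 0. Drug in 2% methanol given ip on days 1, 5 and 9, 10 mice per group and more controls. Toxicity is survivors on day 5, with weight change between days 1 and 5. Mortality followed 30 days. T/C% is treated over control median survival (NCI method), significant at ≥125%.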

Experiment [2] has as its system P388. As to the kind of experiment: Antitumor activity (T/C) was evaluated from the median survival time of treated mice (T) over that of control mice (C) at a dose of 0.06 mg/kg/day. In kind it is functional, Mus musculus. A digest of the protocol:
as §1

Experiment [3] deals with B16. As to the kind of experiment: Antitumor activity against B16 melanoma from B6 D2 F1 female mice(T/C) was evaluated from the median survival time of treated mice (T) over that of control mice (C) at a dose of 1 mg/kg/day. In kind it is functional, Mus musculus. A digest of the protocol:
(§2)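 B6D2F1 female mice (C57BL/6 ♀ × DBA/2 ♂) implanted ip on day 0 with 0.5 mL of B16 tumor suspension (1 g homogenized in 9 mL 0.9% saline). Dosing ip on days 1, 5 and 9. Day-5 survivors give toxicity. Median survival of treated vs control mice gives T/C%, with ≥125% significant.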

Experiment [4] deals with L1210. As to the kind of experiment: Antitumor activity against L1210 Lymphoid Leukemia from CDF1 female mice as average weight change of animals between day 1 and day 5 after tumor implementation at a dose of 0.50 mg/kg/day. In kind it is functional, Mus musculus. The essentials:
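CDF1 female mice (BALB/c × DBA/2) received 10⁵ L1210 cells ip on day 0. Drug was dissolved in 2% methanol and given ip on days 1, 5 and 9, to 10 mice per group. Weights were taken on days 1 and 5, and the mean change was reported.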

The test system of experiment [5] is B16. As to the kind of experiment: Antitumor activity against B16 melanoma from B6 D2 F1 female mice as average weight change of animals between day 1 and day 5 after tumor implementation at a dose of 0.50 mg/kg/day (repeated ip injections, day 1-9). In kind it is functional, Mus musculus. The note with it: route intraperitoneal. The essentials: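 B6D2F1 female mice (C57BL/6 × DBA/2) were implanted ip on day 0 with 0.5 mL of B16 suspension (1 g tumor homogenized in 9 mL 0.9% saline). Ip treatment was given once daily, day 1 to day 9. Body weight was recorded on days 1 and 5 after implantation, and the mean change per group was reported.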

The subject of experiment [6] is B16. Description: Antitumor activity against B16 melanoma from B6 D2 F1 female mice evaluated as Median survival time of treated mice at a dose of 0.25 mg/kg/day. In kind it is functional, Mus musculus. The essentials:
as §2

Experiment [7] deals with P388. Description: Antitumor activity against P388 Leukemia from CDF1 female mice evaluated as the number of survivors on day 5 at a dose of 0.75 mg/kg/day. In kind it is functional, Mus musculus. A digest of the protocol: (§3)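 CDF1 female mice (BALB/c × DBA/2) inoculated ip with 10⁶ P388 cells on day 0. Drug given ip in 2% methanol on days 1, 5 and 9. Ten mice per dose group, with a larger control group. Body weight and survival were recorded on days 1 and 5, with toxicity taken as survivors on day 5. Mortality was followed for 30 days to give median survival time.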

For experiment [8], the system named is P388. Description: Antitumor activity against P388 Leukemia from CDF1 female mice evaluated as Median survival time of treated mice at a dose of 0.12 mg/kg/day. In kind it is functional, Mus musculus. The essentials:
as §1

The subject of experiment [9] is P388. As to the kind of experiment: Antitumor activity against P388 Leukemia from CDF1 female mice evaluated as Median survival time of treated mice at a dose of 0.50 mg/kg/day. In kind it is functional, Mus musculus. The essentials: as §3
The subject of experiment [10] is L1210. Description: In vitro cytostatic activity determined on L1210 leukemia cells at 48 hours. In kind it is functional. The note with it: Mus musculus, L1210, 48 h; read-out: ID50 (the source's name). A digest of the protocol:
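Log-phase L1210 cells were seeded at 0.8 × 10⁵ cells/mL in RPMI 1640 with 20% heat-inactivated horse serum, 2 mmol/L L-glutamine, streptomycin and penicillin. Drugs in ethanol (0.5% final) were tested at several concentrations.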

The test system of experiment [11] is P388. As to the kind of experiment: Median survival time of treated mice at a dose of 1 mg/kg/day. In kind it is functional, Mus musculus.
Experiment [12] concerns P388. Description: Antitumor activity (T/C) was evaluated from the median survival time of treated mice (T) over that of control mice (C) at a dose of 0.25 mg/kg/day. In kind it is functional, Mus musculus. A digest of the protocol:
as §1

Experiment [13] concerns B16. Description: Antitumor activity against B16 melanoma from B6 D2 F1 female mice evaluated as the number of survivors on day 5 at a dose of 0.25 mg/kg/day. In kind it is functional, Mus musculus. The essentials:
as §2

Experiment [14] relates to B16. As to the kind of experiment: Antitumor activity against B16 melanoma from B6 D2 F1 female mice evaluated as average weight change of animals between day 1 and day 5 after tumor implementation at a dose of 0.50 mg/kg/day. In kind it is functional, Mus musculus. The essentials: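 B16 melanoma in B6D2F1 female mice: 0.5 mL of tumor homogenate (1 g in 9 mL 0.9% saline) was given ip on day 0. Ip dosing was on days 1, 5 and 9. The readout was the average body weight change between day 1 and day 5 after tumor implantation.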

The test system of experiment [15] is P388. Description: Antitumor activity against P388 Leukemia from CDF1 female mice evaluated as the number of survivors on day 5 at a dose of 0.03 mg/kg/day. In kind it is functional, Mus musculus. The essentials: as §3
In experiment [16] the test system is L1210. Description: Antitumor activity against L1210 Lymphoid Leukemia from CDF1 female mice evaluated as the number of survivors on day 5 at a dose of 0.25 mg/kg/day. In kind it is functional, Mus musculus. The essentials: (§4)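 L1210 leukemia, 10⁵ cells ip on day 0 into CDF1 female mice (BALB/c ♀ × DBA/2 ♂). Drug in 2% methanol given ip on days 1, 5 and 9, 10 mice per group. Survivors and body weight recorded on days 1 and 5, with toxicity as survivors on day 5. Deaths followed for 30 days. T/C = treated/control median survival time, significant at ≥125%.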

Experiment [17] has as its system B16. As to the kind of experiment: Antitumor activity against B16 melanoma from B6 D2 F1 female mice(T/C) as median survival time of treated mice (T) over that of control mice (C) at a dose of 0.25 mg/kg/day (repeated ip injections, day 1-9). The note with it: route intraperitoneal. In kind it is functional, Mus musculus. A digest of the protocol: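 B16 melanoma homogenate (1 g tumor in 9 mL 0.9% saline), 0.5 mL implanted ip on day 0 in B6D2F1 female mice (C57BL/6 ♀ × DBA/2 ♂). Treatment ip once daily from day 1 to day 9. Toxicity scored as survivors on day 5. Median survival recorded and T/C computed as treated/control median survival, ≥125% significant.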

Experiment [18] has as its system B16. As to the kind of experiment: Antitumor activity against B16 melanoma from B6 D2 F1 female mice(T/C) was evaluated from the median survival time of treated mice (T) over that of control mice (C) at a dose of 0.06 mg/kg/day. In kind it is functional, Mus musculus. The essentials:
as §2

The test system of experiment [19] is P388. Description: Average weight change of animals between day 1 and day 5 after tumor implementation at a dose of 0.12 mg/kg/day. In kind it is functional, Mus musculus. A digest of the protocol:
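P388 leukemia: CDF1 female mice were inoculated ip with 10⁶ cells on day 0. Treatment in 2% methanol was given ip on days 1, 5 and 9, with 10 mice per group and a larger control group. Body weight was recorded on days 1 and 5 post-implant, and the average change was reported.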

In experiment [20] the test system is B16. As to the kind of experiment: Antitumor activity against B16 melanoma from B6 D2 F1 female mice evaluated as Median survival time of treated mice at a dose of 1 mg/kg/day. In kind it is functional, Mus musculus. The essentials: as §2
Experiment [21] relates to B16. Description: Antitumor activity against B16 melanoma from B6 D2 F1 female mice evaluated as the number of survivors on day 5 at a dose of 1 mg/kg/day. In kind it is functional, Mus musculus. The essentials:
as §2

Experiment [22] has as its system L1210. Description: Antitumor activity against L1210 Lymphoid Leukemia from CDF1 female mice as Median survival time of treated mice at a dose of 1.0 mg/kg/day. In kind it is functional, Mus musculus. The essentials:
as §4

In the case of `COc1ccc(C[C@H]2C(=O)O[C@H](C)[C@H](NC(=O)[C@@H](CC(C)C)N(C)C(=O)C3CCCN3C(=O)[C@@H](C)O)C(=O)NC(C(C)C)[C@H](O)CC(=O)O[C@@H](C(C)C)C(=O)[C@H](C)C(=O)N[C@@H](CC(C)C)C(=O)N3CCC[C@H]3C(=O)N2C)cc1` (some centres not stated) [NORDIDEMNIN], the “median survival time, days” value with P388 [1] turned out to be 13.6; in the experiment with B16 [6], 27; in the experiment on P388 [8] it was 14.7; with P388 [9] it was 17.9; in the experiment on P388 [11], 19.9; in the experiment on B16 [20], 29.3. Also, the “median survival time, days” value in the experiment with L1210 [22] was determined as 11.2. For the same molecule, the T/C turned out to be 123% in the experiment on P388 [2]; 154% in the experiment with B16 [3]; 142% in the experiment on P388 [12]; 157% with B16 [17]; 116% in the experiment on B16 [18]. Also, the Body weight change was -0.9 g in the experiment on L1210 [4], -2.3 g in the experiment on B16 [5], -0.9 g in the experiment with B16 [14] and -0.7 g with P388 [19]. The Toxicity in the experiment on P388 [7], in the experiment on B16 [13], in the experiment with P388 [15], in the experiment with L1210 [16] and in the experiment with B16 [21] was 1 each time. Further, the IC50 in the experiment on L1210 [10] was 1.9 ng/mL (≈ 1.73 nM).
